The target of one series is GATA4/NKX2-5 (Mus musculus, UniProt P42582+Q08369). Put plainly: Inhibition of mouse GATA4/NKX2-5 transcriptional synergy expressed in African green monkey COS-1 cells measured after 30 hrs by dual luciferase reporter gene assay. It counts as cell-based. In outline:
(§1)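 COS-1 cells co-transfected (Fugene 6, DNA:reagent 1:3) with p3xNKE-luc, Renilla pRL-TKd238 control, and pMT2-GATA4, pMT2-NKX2-5, both, or empty pMT2; DNA balanced with pMT2. Compounds added 6 h post-transfection in 0.1% DMSO, medium renewed at 24 h, lysis at 30 h. Dual-luciferase read-out, firefly/Renilla normalized to vehicle; duplicate wells.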
(Reporter assays use an easily measured gene product as a stand-in for the process of interest.)

Series [1] addresses T1, GATA4/NKX2-5 (Mus musculus) (UniProt Q08369+P42582). Put plainly: Inhibition of mouse GATA4/NKX2-5 transcriptional synergy expressed in African green monkey COS-1 cells at 20 uM measured after 30 hrs by dual luciferase reporter gene assay. The format is cell-based. The note with it: 5 uM, in the assay text read “5 uM” for “20 uM”. The method, boiled down: as §1
Series [2] in a line: Induction of necrosis in neonatal rat ventricular cardiomyocytes assessed as release of adenylate kinase at 50 uM measured after 24 hrs by bioluminescence assay. The format is cell-based. To be noted: cardiac muscle cell. In outline: (§2)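 Neonatal rat cardiomyocytes treated 24 h at 50 μM; adenylate kinase released into medium measured by ToxiLight bioluminescence on a luminometer; relative to vehicle, mean ± SD, n = 3.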

A short description of series [3]: Induction of aggregation of compounds at 100 uM by nephalometric method.
Series [4] can be described thus: Induction of apoptosis in endothelin-1 induced neonatal rat ventricular cardiomyocytes at 50 uM measured after 24 hrs by TUNEL assay. It counts as cell-based. The note with it: cardiac muscle cell. The method, boiled down:
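Neonatal rat cardiomyocytes on 8-well chamber slides treated 24 h at 50 μM; apoptotic cells detected by TUNEL with peroxidase in situ kit.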

In series [5] the target is Homeobox protein Nkx-2.5 (Mus musculus) (UniProt P42582). In words: Inhibition of binding of mouse NKX2-5 to [32P]-double stranded oligonucleotide expressed in African green monkey COS-1 cells at 50 uM preincubated for 10 mins followed by [32P]-double stranded oligonucleotide addition measured after 20 mins by EMSA method. The format is cell-based. The method, boiled down:
(§3)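 Nuclear extracts from COS-1 cells transfected with pMT2-GATA4 or pMT2-NKX2-5 (harvested 48 h) preincubated 10 min with 50 μM compound, then 20 min with 32P-labeled GATA4- or NKX2-5-site probe; native 5% PAGE, phosphorimager quantitation; antibody supershift controls; mean ± SD, n = 3–5.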
(Mobility shift assays separate free from complexed probe on a gel.)

Series [6] deals with T2, GATA4/NKX2-5 (Rattus norvegicus) (UniProt P46152+O35767). Put plainly: Activation of GATA4/NKX2-5 interaction in neonatal rat ventricular cardiomyocytes assessed as increase in basal mRNA level of BNP at 100 uM after 24 hrs by real-time PCR analysis relative to control. The method, boiled down: (§4)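 Neonatal rat ventricular myocytes (2–4-day-old Sprague-Dawley or Wistar), preplated, seeded on 6-well plates, moved to complete serum-free medium next day and cultured 24 h. Compounds (10–100 μM) added 1 h before 100 nM endothelin-1 or none; ANP and BNP mRNA quantified by RT-PCR at 24 h, normalized to 18S RNA, relative to vehicle; mean ± SD, n = 3–6.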
On the technique in general: In qPCR the cycle at which signal appears reflects the starting amount.

For series [7], the target named is Transcription factor GATA-4 (Mus musculus) (UniProt Q08369). Put plainly: Inhibition of mouse GATA4-driven transactivation of luciferase reporter construct containing BNP minimal promoter with tandem GATA-site on -90 bp expressed in African green monkey COS-1 cells after 30 hrs by luminometer. It counts as cell-based. The method, boiled down: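 COS-1 cells co-transfected with firefly luciferase driven by BNP minimal or −90 bp BNP promoter, Renilla pRL-TKd238, and pMT2-GATA4 or empty pMT2. Compounds added 6 h post-transfection in 0.1% DMSO, refreshed with medium at 24 h; lysis at 30 h; dual-luciferase, firefly/Renilla normalized to vehicle; triplicate wells.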
Chain of Transcription factor GATA-4 (Mus musculus) (Q08369 whole entry): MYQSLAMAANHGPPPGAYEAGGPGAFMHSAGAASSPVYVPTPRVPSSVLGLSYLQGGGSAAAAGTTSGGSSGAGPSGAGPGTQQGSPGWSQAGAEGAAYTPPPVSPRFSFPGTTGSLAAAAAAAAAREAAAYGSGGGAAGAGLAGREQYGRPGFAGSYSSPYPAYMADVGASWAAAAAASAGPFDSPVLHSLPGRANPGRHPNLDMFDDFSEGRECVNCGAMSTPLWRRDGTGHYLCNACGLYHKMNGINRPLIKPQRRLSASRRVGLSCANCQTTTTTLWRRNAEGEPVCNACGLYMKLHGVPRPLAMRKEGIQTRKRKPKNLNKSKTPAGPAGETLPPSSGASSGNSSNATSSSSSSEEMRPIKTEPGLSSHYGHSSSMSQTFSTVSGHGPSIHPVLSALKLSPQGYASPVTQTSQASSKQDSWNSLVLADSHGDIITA

For series [8] the target is unchanged. Put plainly: Inhibition of binding of mouse GATA4 to [32P]-double stranded oligonucleotide expressed in African green monkey COS-1 cells at 50 uM preincubated for 10 mins followed by [32P]-double stranded oligonucleotide addition measured after 20 mins by EMSA method. It counts as cell-based. In outline:
as §3

The target in series [9] is Transcription factor GATA-4 (Rattus norvegicus) (UniProt P46152). Put plainly: Inhibition of binding of GATA4 to [32P]-double stranded oligonucleotide in neonatal rat ventricular cardiomyocytes at 50 uM measured after 24 hrs by EMSA method. In outline:
(§5)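 Neonatal rat cardiomyocytes treated 24 h with 50 μM; nuclear extracts incubated 20 min with [α-32P]dCTP Klenow-labeled GATA4- or NKX2-5-site oligonucleotide in HEPES/NaCl/KCl/MgCl2 buffer with poly(dI-dC); 5% native PAGE, phosphorimager; supershift with anti-GATA4/NKX2-5; relative to vehicle, mean ± SD, n = 3–5.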

For series [10], the target named is Fibroblast growth factor receptor 3 (Homo sapiens) (UniProt P22607). Put plainly: Inhibiton of human FGFR3 at 30 uM. In outline: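 48-kinase profiling panel; compounds tested at 30 μM in duplicate.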
Chain of Fibroblast growth factor receptor 3 (Homo sapiens) (P22607 23-806 limits assumed): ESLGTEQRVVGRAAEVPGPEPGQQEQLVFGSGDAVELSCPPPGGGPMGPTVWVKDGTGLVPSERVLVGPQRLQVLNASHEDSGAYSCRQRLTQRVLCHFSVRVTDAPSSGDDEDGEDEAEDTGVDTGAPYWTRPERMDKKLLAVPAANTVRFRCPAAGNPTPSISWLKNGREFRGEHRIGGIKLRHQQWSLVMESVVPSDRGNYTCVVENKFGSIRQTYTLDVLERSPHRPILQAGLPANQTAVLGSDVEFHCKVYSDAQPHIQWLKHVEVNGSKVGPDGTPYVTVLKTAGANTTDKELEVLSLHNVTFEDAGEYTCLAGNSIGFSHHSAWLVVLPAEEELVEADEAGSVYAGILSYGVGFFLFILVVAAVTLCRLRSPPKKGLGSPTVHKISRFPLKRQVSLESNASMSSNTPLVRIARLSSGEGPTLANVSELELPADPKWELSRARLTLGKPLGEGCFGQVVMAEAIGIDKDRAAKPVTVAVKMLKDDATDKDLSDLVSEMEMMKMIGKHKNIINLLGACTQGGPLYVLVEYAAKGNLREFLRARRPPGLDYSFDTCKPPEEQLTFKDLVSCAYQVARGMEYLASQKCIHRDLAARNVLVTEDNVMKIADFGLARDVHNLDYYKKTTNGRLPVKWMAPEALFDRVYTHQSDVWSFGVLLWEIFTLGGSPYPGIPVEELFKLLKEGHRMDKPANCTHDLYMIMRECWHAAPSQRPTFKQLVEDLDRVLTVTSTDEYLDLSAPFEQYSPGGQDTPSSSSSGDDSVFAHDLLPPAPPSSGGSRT
For series [11], the target named is T2, GATA4/NKX2-5 (Rattus norvegicus). In words: Activation of GATA4/NKX2-5 interaction in neonatal rat ventricular cardiomyocytes assessed as increase in basal mRNA level of ANP at 100 uM after 24 hrs by real-time PCR analysis relative to control. The method, boiled down:
as §4

Series [12] is described as follows: Induction of aggregation of compound at 3 to 30 uM by nephalometric method.
The target in series [13] is T1, GATA4/NKX2-5 (Mus musculus). Put plainly: Inhibition of mouse GATA4/NKX2-5 transcriptional synergy expressed in African green monkey COS-1 cells at 50 uM measured after 30 hrs by dual luciferase reporter gene assay. The format is cell-based. The method, boiled down:
as §1

A short description of series [14]: Induction of necrosis in endothelin-1 induced neonatal rat ventricular cardiomyocytes assessed as release of adenylate kinase at 50 uM measured after 24 hrs by bioluminescence assay. The format is cell-based. The note with it: cardiac muscle cell. The method, boiled down: as §2
The target of series [15] is Homeobox protein Nkx-2.5 (Rattus norvegicus) (UniProt O35767). Put plainly: Inhibition of binding of NKX2-5 to [32P]-double stranded oligonucleotide in neonatal rat ventricular cardiomyocytes at 50 uM measured after 24 hrs by EMSA method. In outline: as §5
Chain of Homeobox protein Nkx-2.5 (Rattus norvegicus) (O35767 whole entry): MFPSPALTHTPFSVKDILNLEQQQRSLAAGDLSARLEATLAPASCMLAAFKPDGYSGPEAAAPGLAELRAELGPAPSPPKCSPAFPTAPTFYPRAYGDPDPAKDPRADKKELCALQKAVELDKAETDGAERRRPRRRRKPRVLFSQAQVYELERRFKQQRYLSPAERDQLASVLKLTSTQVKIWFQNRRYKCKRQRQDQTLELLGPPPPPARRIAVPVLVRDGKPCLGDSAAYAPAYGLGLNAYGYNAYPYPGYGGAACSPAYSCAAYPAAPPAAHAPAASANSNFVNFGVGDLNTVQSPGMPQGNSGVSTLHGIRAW
Series [16] in a line: Induction of aggregation of compound at 30 uM by nephalometric method.
In series [17] the target is T2, GATA4/NKX2-5 (Rattus norvegicus). In words: Activation of GATA4/NKX2-5 interaction in neonatal rat ventricular cardiomyocytes assessed as increase in basal mRNA level of ANP at 20 uM after 24 hrs by real-time PCR analysis relative to control. The method, boiled down: as §4
In series [18] the target is T1, GATA4/NKX2-5 (Mus musculus). Put plainly: Activation of mouse GATA4/NKX2-5 transcriptional synergy expressed in African green monkey COS-1 cells measured after 30 hrs by dual luciferase reporter gene assay. It counts as cell-based. The method, boiled down:
as §1

Series [19] addresses T2, GATA4/NKX2-5 (Rattus norvegicus). In words: Activation of GATA4/NKX2-5 interaction in neonatal rat ventricular cardiomyocytes assessed as increase in basal mRNA level of BNP at 20 uM after 24 hrs by real-time PCR analysis relative to control. The method, boiled down:
as §4

Series [20] deals with T1, GATA4/NKX2-5 (Mus musculus). Put plainly: Activation of mouse GATA4/NKX2-5 transcriptional synergy expressed in African green monkey COS-1 cells at 10 uM measured after 30 hrs by dual luciferase reporter gene assay. It counts as cell-based. In outline: as §1
Series [21] concerns the target T2, GATA4/NKX2-5 (Rattus norvegicus). Put plainly: Activation of GATA4/NKX2-5 interaction in neonatal rat ventricular cardiomyocytes assessed as increase in endothelin-1 induced mRNA level of BNP at 20 uM preincubated for 1 hr followed by endothelin-1 addition measured after 23 hrs by real-time PCR analysis relative to control. In outline:
as §4

For series [22] the target is unchanged. Put plainly: Inhibition of GATA4/NKX2-5 interaction in neonatal rat ventricular cardiomyocytes assessed as decrease in endothelin-1 induced mRNA level of ANP at 20 uM preincubated for 1 hr followed by endothelin-1 addition measured after 23 hrs by real-time PCR analysis. In outline:
as §4

In series [23] the target is T1, GATA4/NKX2-5 (Mus musculus). To be noted: 10 uM.
The target in series [24] is T2, GATA4/NKX2-5 (Rattus norvegicus). In words: Inhibition of GATA4/NKX2-5 interaction in neonatal rat ventricular cardiomyocytes assessed as decrease in endothelin-1 induced mRNA level of BNP at 20 uM preincubated for 1 hr followed by endothelin-1 addition measured after 23 hrs by real-time PCR analysis. In outline: as §4
Series [25] can be described thus: Drug level in mouse embryonic stem cells treated with N-[4-(Diethylamino)phenyl]-5-methyl-3-phenylisoxazole-4-carboxamide at 3 to 5 uM measured after 10 days by HPLC/MS method. The format is ADME, cell-based. The note with it: embryonic stem cell, 240 h. The method, boiled down:
(§6)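 Mouse embryonic stem cells exposed 5 and 10 days to 3 or 5 μM, with DMSO and EB differentiation medium blanks. Medium extracted with chloroform; cells pelleted, saline-washed twice, sonicated in chloroform. UPLC-ESI(+)-QTOF/MS, BEH C18, 0.1% formic acid water/acetonitrile gradient 7–80% B over 5 min, 0.6 mL/min, 40 °C.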

A short description of series [26]: Drug level in embryoid body differentiation medium treated with N-[4-(Diethylamino)phenyl]-5-methyl-3-phenylisoxazole-4-carboxamide at 3 to 5 uM measured after 10 days by HPLC/MS method. In outline: as §6

The source made the active and inactive calls. No cut-off for these calls is given here.

Chain of GATA4/NKX2-5 (Q08369 whole entry): as the sequence (Q08369 whole entry) above
Chain of GATA4/NKX2-5 (P42582 whole entry): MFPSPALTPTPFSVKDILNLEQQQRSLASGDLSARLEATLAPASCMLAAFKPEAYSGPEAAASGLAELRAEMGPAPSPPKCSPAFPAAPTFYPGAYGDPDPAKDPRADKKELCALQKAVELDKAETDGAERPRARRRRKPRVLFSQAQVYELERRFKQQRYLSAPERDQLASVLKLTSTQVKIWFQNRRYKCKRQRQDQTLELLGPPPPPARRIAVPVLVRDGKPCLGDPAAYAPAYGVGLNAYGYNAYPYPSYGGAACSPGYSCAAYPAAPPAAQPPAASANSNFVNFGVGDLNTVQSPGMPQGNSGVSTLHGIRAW
Chain of Homeobox protein Nkx-2.5 (Mus musculus) (P42582 whole entry): as above
Chain of Transcription factor GATA-4 (Rattus norvegicus) (P46152 whole entry): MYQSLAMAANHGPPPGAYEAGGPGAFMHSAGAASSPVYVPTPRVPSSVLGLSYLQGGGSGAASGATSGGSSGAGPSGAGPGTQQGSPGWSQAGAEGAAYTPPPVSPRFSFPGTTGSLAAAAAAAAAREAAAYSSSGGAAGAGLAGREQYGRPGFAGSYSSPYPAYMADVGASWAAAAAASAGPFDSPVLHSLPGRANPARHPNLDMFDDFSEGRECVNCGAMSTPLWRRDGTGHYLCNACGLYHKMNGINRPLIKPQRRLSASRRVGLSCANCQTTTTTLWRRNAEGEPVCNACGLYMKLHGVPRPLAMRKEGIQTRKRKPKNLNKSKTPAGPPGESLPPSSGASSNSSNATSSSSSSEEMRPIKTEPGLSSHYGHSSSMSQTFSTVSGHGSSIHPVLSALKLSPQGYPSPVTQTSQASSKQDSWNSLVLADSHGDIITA

For orientation: IC50 means the concentration needed to halve the response being measured. The term inhibition denotes the change of the read-out against control, counted positive when it falls. In the case of `CCOc1ccc(/C=C2\SC(=O)N(CC)C2=O)cc1`, the IC50 at GATA4/NKX2-5 was found to be 5 µM. Besides, the inhibition result in [1] was “Active”.
Take `CCCOc1ccc(/C=N/n2c(S)nnc2-c2ccncc2)cc1`: the Activity result in [2], in [4] and in series [14] was “Non-Toxic” throughout. The IC50 at GATA4/NKX2-5 is 10 µM. For the same compound, in [3], the outcome was Active. For the same compound, the inhibition result in series [5], in series [7] and in [13] was “Active” in each case. The figures for the fold change (FC) in series [6] and in [11] were 4.9 and 8.6, respectively. Moreover, the inhibition entry in series [8] was “inactive”. Also, the values for the inhibition in series [9], in series [10] and in [15] were 37%, 55% and 29%, respectively. Moreover, the outcome in [12] was inactive.
Take `Cc1onc(-c2ccccc2)c1C(=O)N(C1=NC(C)CS1)c1ccc(Cl)cc1` (stereo not drawn): the result in series [16], in series [3] and in series [20] was Active. Also, the Activity entry in [2], in [4] and in series [14] was “Non-Toxic” each time. Moreover, the fold change (FC) in series [17] is 4.6; in [19], 6.4; in series [21] it was 2.1. Moreover, the Ka in [18] was found to be 7 µM.
As for `Cc1onc(-c2ccccc2)c1C(=O)Nc1ccc(C#N)c(Cl)c1`, the IC50 at GATA4/NKX2-5 stood at 16 µM. Besides, the inhibition result in [22] was “Active”.
For the compound `CC(C)COC(=O)c1ccc(NC(=O)c2ccncc2)cc1`, the concentration for half-maximal inhibition (IC50) at GATA4/NKX2-5 was 5 µM. For the same compound, the inhibition entry in series [5] was “inactive”. In addition, the inhibition entry in [8] and in series [23] was “Active” throughout.
`CC(C)COC(=O)c1ccc(NC(=O)c2cccs2)cc1`: the half-maximal inhibitory concentration (IC50) on GATA4/NKX2-5 was determined as 9 µM. For the same compound, the inhibition result in [22] was “Active”.
For `Cc1onc(-c2ccccc2)c1C(=O)Nc1ccc(OC(C)C)cc1` the same measures were 13 µM and “Active”.
As for `Cc1onc(-c2ccccc2)c1C(=O)Nc1ccc(OC(F)(F)F)cc1`, the IC50 at GATA4/NKX2-5 was 11 µM. Also, the inhibition result in [22] and in series [24] was “Active” in each case.
Regarding `CCNc1ccc(NC(=O)c2c(-c3ccccc3)noc2C)cc1`, the IC50 at GATA4/NKX2-5 is greater than 50 µM. In addition, the values for the Drug metabolism entry in series [25] and in [26] were “Metabolite_Detected” and “Metabolite detected”, respectively.

The record behind these values is ChEMBL document CHEMBL4028856, “Discovery of Small Molecules Targeting the Synergy of Cardiac Transcription Factors GATA4 and NKX2-5” (J Med Chem, 2017).
